Results taken from article PMC3217170 (Biochimica et biophysica acta, 2011).

Tests used:
[1] = tested on: PKCθ; details: ref [56]; cited from earlier work
[2] = tested on: CCKA receptor; test: CCKA receptor mediation of PKCθ T538 phosphorylation in pancreatic acini; assay type: cell-based, rat; details: preincubated 5 min, then CCK 10 nM for 1 min
[3] = tested on: PKCθ; details: ref [62]; cited from earlier work
[4] = tested on: PKCθ (pT538) in pancreatic acini; test: PKCθ T538 phosphorylation in rat pancreatic acini; assay type: cell-based; details: 5 independent experiments; for stimulation of PKCθ phosphorylation (pT538), secretagogues: isolated rat pancreatic acini, 5 minutes, Western blot
[5] = tested on: pancreatic acini (amylase secretion); test: Amylase release from pancreatic acini; assay type: cell-based, rat; details: 15 minutes, basal 1.7±0.2, mean±S.E., 6 experiments
Outline: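 Rat pancreatic acini from collagenase digestion; 2 h preincubation ± 20 μM PKCθ pseudosubstrate in HEPES-buffered (pH 7.45) standard incubation solution, then 15 min with secretagogue. Medium amylase measured with Phadebas reagent and expressed as % of total cellular amylase released during incubation. Means±S.E.; paired Student's t-test.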

[6] = tested on: PKCδ; details: ref [60]; cited from earlier work
[7] = tested on: CCKB receptors; test: CCKB receptor mediation of PKCθ T538 phosphorylation in pancreatic acini; assay type: cell-based, rat; details: 1 min, isolated acini, Western blot
[8] = tested on: PKCθ (T538); details: ref [61]; cited from earlier work
[9] = tested on: PKCθ; test: PKCθ translocation to membranes; assay type: cell-based, rat; details: TPA, 5 min incubation; p<0.05; mean±S.E., 5 independent experiments
Outline: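 Acini stimulated with CCK for 1 min or TPA for 5 min, then homogenized in Tris pH 7.5 buffer with EGTA/EDTA, vanadate, PMSF and protease inhibitors. The cleared supernatant was spun at 60,000×g for 30 min at 4 °C. The membrane pellet was washed, solubilized in Triton/deoxycholate buffer, sonicated and spun at 10,000×g. Western blot used anti-PKCθ; calpain and E-cadherin served as fraction markers. Results given as % control; 5 experiments.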

[10] = tested on: pT538 PKCθ; test: PKCθ immunofluorescence-cytochemistry; assay type: cell-based, rat; details: TPA 1 μM or CCK 10 nM, 10 minutes; 4 independent experiments
Outline: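 Acini left untreated or given TPA 1 μM or CCK 10 nM for 10 min, then washed, fixed, permeabilized and cytocentrifuged onto poly-L-lysine slides. Labelled overnight at 4 °C with rabbit anti-pT538 PKCθ and mouse anti-E-cadherin (1:500), detected with Alexa 488/555 secondaries, nuclei stained with DAPI. Isotype-matched primary as negative control; 4 experiments.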

[11] = tested on: PKCθ / Akt; test: Co-IP association of PKCθ with Akt; assay type: cell-based, rat; details: CCK 10 nM or TPA 1 μM, 2.5 min, 3 independent experiments
[12] = tested on: PKCθ / RafA; test: Co-IP association of PKCθ with RafA; assay type: cell-based, rat; details: CCK 10 nM or TPA 1 μM, 2.5 min, 3 independent experiments
[13] = tested on: PKCθ / RafC; test: Co-IP association of PKCθ with RafC; assay type: cell-based, rat; details: CCK 10 nM or TPA 1 μM, 2.5 min, 3 independent experiments
[14] = tested on: PKCθ / Lyn; test: Co-IP association of PKCθ with Lyn; assay type: cell-based, rat; details: CCK 10 nM or TPA 1 μM, 2.5 min, 3 independent experiments
[15] = tested on: PKCθ / MALT-1; test: Co-IP association of PKCθ with MALT-1; assay type: cell-based, rat; details: CCK 10 nM or TPA 1 μM, data not shown
[16] = tested on: PKCθ / 14-3-3γ; test: Co-IP association of PKCθ with 14-3-3γ; assay type: cell-based, rat; details: CCK 10 nM or TPA 1 μM, data not shown
[17] = tested on: PKCθ / Cbl; test: Co-IP association of PKCθ with Cbl; assay type: cell-based, rat; details: CCK 10 nM or TPA 1 μM, data not shown
[18] = tested on: PKCθ / p85 PI3K; test: Co-IP association of PKCθ with p85 PI3K; assay type: cell-based, rat
Outline: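 Rat acini stimulated with CCK 10 nM or TPA 1 μM, then lysed in CelLytic buffer with vanadate, PMSF and protease inhibitors. Lysate (750 μg/ml) incubated overnight at 4 °C with 4 μg antibody and protein G-agarose. Immunoprecipitates washed with PBS, then analysed by SDS-PAGE and Western blotting.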

[19] = tested on: PKCθ / RafB; test: Co-IP association of PKCθ with RafB; assay type: cell-based, rat
Outline: (§1)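 Rat pancreatic acini are dispersed by collagenase and preincubated 2 hrs at 37 °C in HEPES (pH 7.45) incubation solution, then left unstimulated or given CCK (10 nM) or TPA (1 μM). Cells are lysed in CelLytic buffer with vanadate, PMSF and protease inhibitors. Lysate (750 μg/ml) is immunoprecipitated overnight at 4 °C with 4 μg anti-PKCθ plus protein G-agarose, PBS-washed, then analysed by SDS-PAGE/Western blot; ≥3 experiments.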

[20] = tested on: PKCθ / tubulin; test: Co-IP association of PKCθ with tubulin; assay type: cell-based, rat
Outline: as §1

[21] = tested on: PKD (pS744/748); test: PKD phosphorylation stimulated by CCK or TPA; assay type: cell-based, rat; details: TPA 1 μM, 5 min, no inhibitor; p<0.05
Outline: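 Collagenase-dispersed rat acini preincubated 3 h ± 20 μM PKCθ pseudosubstrate, then CCK (10 nM, 2.5 min) or TPA (1 μM, 5 min), and lysed. Equal protein Western-blotted for pY311 PKCδ, pS744/748 PKD, pS338 RafC or pY416 Src, with total PKCθ and α/β tubulin as loading controls. Bands quantified by densitometry in the linear range. ≥3 experiments; mean±SEM; paired t-test.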

Which “PKCθ activation in myocytes” value [1] does the source give for insulin: known pancreatic growth factor here?
Its value is “able to increase PKCθ activation”.

Which “inhibition of CCK-stimulated PKCθ phosphorylation, CCKA receptor antagonists” value [2] does the source give for O=C(O)Cn1c(C(=O)Nc2nc(-c3ccccc3Cl)cs2)cc2ccccc21 [SR27897, 1-[[2-(4-(2-chlorophenyl)-thiazol-2-yl)aminocarbonyl]indolyl]acetic acid] here?
Its value is “completely inhibited”.

With IGF: insulin-like growth factor 1 as the compound, how does the “PKCθ catalytic activity in rhabdomyosarcoma cell line” value [3] read?
Its value is “increases PKCθ catalytic activity”.

With “secretin: gastrointestinal hormone that causes an increase in the cAMP” as the compound, how does the “stimulation of PKCθ phosphorylation (pT538), secretagogues” value (“stimulation of PKCθ phosphorylation” below) [4] read?
Its value is “Neither”.

Which “stimulation of PKCθ phosphorylation” value [4] does the source give for vasoactive intestinal peptide [VIP] here?
The value was “Neither”.

What about the “Amylase secretion (% total), −PKCθ inhibitor” value ([5]; VIP 10 nM) of the same compound?
Its value is 3.4±0.6 % total.

And the “PKCδ activation in cortical astrocytes” value [6]?
Its value is “activates PKCδ”.

Which “stimulation of PKCθ phosphorylation” value [4] does the source give for bombesin here?
Its value is “stimulated a significant increase”.

Which “pT538 PKCθ phosphorylation by gastrin” value [7] does the source give for gastrin here?
The value was “did not produce any increase”.

For EGF: Epidermal growth factor, which “T538 PKCθ phosphorylation in A431 cells” value [8] is on record?
Its value is “increases T538 PKCθ phosphorylation”.

For C[N+](C)(C)CCOC(N)=O [carbachol], which “stimulation of PKCθ phosphorylation” value [4] is on record?
Its value is “stimulated a significant increase”.

And the “Amylase secretion (% total), −PKCθ inhibitor” value ([5]; Carbachol 1 μM)?
The value was 6.8±0.7 % total.

And the “Amylase secretion (% total), −PKCθ inhibitor” value ([5]; Carbachol 1 mM)?
Its value is 6.2±0.7 % total.

With CCCCCCCCCCCCCC(=O)O[C@@H]1[C@@H](C)[C@@]2(O)[C@@H](C=C(CO)C[C@]3(O)C(=O)C(C)=C[C@@H]23)[C@H]2C(C)(C)[C@]12OC(C)=O [TPA, 12-O-tetradecanoylphobol-13-acetate] as the compound, how does the “tmax of pT538 PKCθ phosphorylation” value ([4]; time course) read?
Its value is 1.60±0.06 min.

And the “pT538 PKCθ phosphorylation, maximum at about 1 min” value ([4]; time course, 1 min, mean±S.E.)?
Its value is 188±13 % of control.

What about the “pT538 PKCθ phosphorylation at 30 min” value ([4]; time course, 30 min, mean±S.E.) of the same compound?
The value was 171±23 % of control.

What about the “membrane associated PKCθ” value [9] of the same compound?
The value was 189±59 % of control.

And the “phosphoT538 PKCθ in the membrane (immunofluorescence)” value [10]?
Its value is “increased in the membrane in both cases (Panel B and C, Fig. 6, respectively), with the increase caused by TPA more prominent”.

What about the “association of PKCθ with Akt” value [11] of the same compound?
Its value is “increase in the association”.

And the “association of PKCθ with RafA” value [12]?
Its value is “increase in the association”.

What about the “association of PKCθ with RafC” value [13] of the same compound?
Its value is “increase in the association”.

And the “association of PKCθ with Lyn” value [14]?
Its value is “increase in the association”.

And the “association of PKCθ with MALT-1” value [15]?
The value was “but not with MALT-1, Bcl-10, 14-3-3γ or Cbl”.

And the “association of PKCθ with 14-3-3γ” value [16]?
Its value is “but not with MALT-1, Bcl-10, 14-3-3γ or Cbl”.

What about the “association of PKCθ with Cbl” value [17] of the same compound?
The value was “but not with MALT-1, Bcl-10, 14-3-3γ or Cbl”.

And the “association of PKCθ with p85 PI3K” value [18]?
The value was “but not an association with p85 PI3K”.

And the “association of PKCθ with RafB” value [19]?
Its value is “but not an association with p85 PI3K, PKD1, RafB”.

And the “association of PKCθ with tubulin” value [20]?
Its value is “but not an association with p85 PI3K, PKD1, RafB, Bcl-10, Cbl, MALT-1, tubulin”.

What about the “phosphorylation of PKD stimulated by TPA” value [21] of the same compound?
The value was 19.1±3.0 folds over control.
